This note sets out measurements from ChEMBL document CHEMBL1139198, “Aryl sulfonamido indane inhibitors of the Kv1.5 ion channel” (Bioorg Med Chem Lett, 2007).

As a reminder, the inhibition is the change of the read-out against control, counted positive when it falls. As usually defined, the IC50 is the point on the concentration scale where inhibition reaches its midpoint. A high value points to weaker potency. By solubility is commonly meant the concentration that dissolves in the medium under given conditions. A word on the bioavailability: it is dose-corrected exposure relative to a reference, in per cent. Read a high bioavailability as much systemic uptake. One may read the half-life as how long it takes for the measured level to halve. Low readings indicate rapid decline, high ones slow decline. By CL/F is commonly meant clearance divided by bioavailability, as obtained after extravascular dosing.

Values after ≈ are worked out from the molar mass of the structure shown. Some results are limits rather than exact numbers.

The target in data set [1] is T1, Potassium voltage-gated channel subfamily A member 5 (Homo sapiens, UniProt P22460). Description: Inhibition of Kv1.5 channel mediated delayed rectifier potassium current at 1 uM by patch-clamp technique.
T1 sequence (P22460 whole entry): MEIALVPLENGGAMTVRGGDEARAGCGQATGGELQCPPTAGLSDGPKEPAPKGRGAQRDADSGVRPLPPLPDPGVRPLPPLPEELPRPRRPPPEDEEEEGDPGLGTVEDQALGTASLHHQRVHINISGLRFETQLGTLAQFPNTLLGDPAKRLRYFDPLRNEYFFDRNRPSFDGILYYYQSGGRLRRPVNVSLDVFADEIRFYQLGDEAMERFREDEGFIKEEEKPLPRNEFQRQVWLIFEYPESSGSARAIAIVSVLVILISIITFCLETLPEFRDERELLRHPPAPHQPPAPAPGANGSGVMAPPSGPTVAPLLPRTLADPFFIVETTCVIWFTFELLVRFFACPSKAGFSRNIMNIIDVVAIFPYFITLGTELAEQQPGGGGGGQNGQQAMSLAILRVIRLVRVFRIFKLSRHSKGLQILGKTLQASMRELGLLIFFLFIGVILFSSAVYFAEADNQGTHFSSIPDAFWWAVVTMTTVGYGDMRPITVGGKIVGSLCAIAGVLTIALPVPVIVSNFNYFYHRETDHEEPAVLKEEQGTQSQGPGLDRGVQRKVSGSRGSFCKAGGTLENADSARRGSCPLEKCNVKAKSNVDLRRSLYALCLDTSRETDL
Data set [2] deals with T1, Potassium voltage-gated channel subfamily A member 5. Description: Inhibition of Kv1.5 channel mediated delayed rectifier potassium current by patch-clamp technique. For orientation: Patch clamp records ionic current or voltage across a cell membrane.
Data set [3] is described as follows: Aqueous solubility of the compound. The class given is physicochemical. As to conditions: buffer. An outline of the steps:
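Crystalline solid; shake-flask method in 50 mM phosphate-buffered saline, pH 6.8; dissolved compound quantified by LC/MS/MS.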

Data set [4] concerns the target hERG (KCNH2) (Homo sapiens, UniProt Q12809). Nature of the data set: Inhibition of hERG at 10 uM. The class given is toxicity. For orientation: hERG is a cardiac potassium channel; its block is linked to QT prolongation.
The target of data set [5] is SCN5A (sodium channel protein type 5 subunit alpha) (Homo sapiens, UniProt Q14524). Nature of the data set: Inhibition of human SCN5A channel at 10 uM.
Sequence of SCN5A (sodium channel protein type 5 subunit alpha) (Q14524 whole entry): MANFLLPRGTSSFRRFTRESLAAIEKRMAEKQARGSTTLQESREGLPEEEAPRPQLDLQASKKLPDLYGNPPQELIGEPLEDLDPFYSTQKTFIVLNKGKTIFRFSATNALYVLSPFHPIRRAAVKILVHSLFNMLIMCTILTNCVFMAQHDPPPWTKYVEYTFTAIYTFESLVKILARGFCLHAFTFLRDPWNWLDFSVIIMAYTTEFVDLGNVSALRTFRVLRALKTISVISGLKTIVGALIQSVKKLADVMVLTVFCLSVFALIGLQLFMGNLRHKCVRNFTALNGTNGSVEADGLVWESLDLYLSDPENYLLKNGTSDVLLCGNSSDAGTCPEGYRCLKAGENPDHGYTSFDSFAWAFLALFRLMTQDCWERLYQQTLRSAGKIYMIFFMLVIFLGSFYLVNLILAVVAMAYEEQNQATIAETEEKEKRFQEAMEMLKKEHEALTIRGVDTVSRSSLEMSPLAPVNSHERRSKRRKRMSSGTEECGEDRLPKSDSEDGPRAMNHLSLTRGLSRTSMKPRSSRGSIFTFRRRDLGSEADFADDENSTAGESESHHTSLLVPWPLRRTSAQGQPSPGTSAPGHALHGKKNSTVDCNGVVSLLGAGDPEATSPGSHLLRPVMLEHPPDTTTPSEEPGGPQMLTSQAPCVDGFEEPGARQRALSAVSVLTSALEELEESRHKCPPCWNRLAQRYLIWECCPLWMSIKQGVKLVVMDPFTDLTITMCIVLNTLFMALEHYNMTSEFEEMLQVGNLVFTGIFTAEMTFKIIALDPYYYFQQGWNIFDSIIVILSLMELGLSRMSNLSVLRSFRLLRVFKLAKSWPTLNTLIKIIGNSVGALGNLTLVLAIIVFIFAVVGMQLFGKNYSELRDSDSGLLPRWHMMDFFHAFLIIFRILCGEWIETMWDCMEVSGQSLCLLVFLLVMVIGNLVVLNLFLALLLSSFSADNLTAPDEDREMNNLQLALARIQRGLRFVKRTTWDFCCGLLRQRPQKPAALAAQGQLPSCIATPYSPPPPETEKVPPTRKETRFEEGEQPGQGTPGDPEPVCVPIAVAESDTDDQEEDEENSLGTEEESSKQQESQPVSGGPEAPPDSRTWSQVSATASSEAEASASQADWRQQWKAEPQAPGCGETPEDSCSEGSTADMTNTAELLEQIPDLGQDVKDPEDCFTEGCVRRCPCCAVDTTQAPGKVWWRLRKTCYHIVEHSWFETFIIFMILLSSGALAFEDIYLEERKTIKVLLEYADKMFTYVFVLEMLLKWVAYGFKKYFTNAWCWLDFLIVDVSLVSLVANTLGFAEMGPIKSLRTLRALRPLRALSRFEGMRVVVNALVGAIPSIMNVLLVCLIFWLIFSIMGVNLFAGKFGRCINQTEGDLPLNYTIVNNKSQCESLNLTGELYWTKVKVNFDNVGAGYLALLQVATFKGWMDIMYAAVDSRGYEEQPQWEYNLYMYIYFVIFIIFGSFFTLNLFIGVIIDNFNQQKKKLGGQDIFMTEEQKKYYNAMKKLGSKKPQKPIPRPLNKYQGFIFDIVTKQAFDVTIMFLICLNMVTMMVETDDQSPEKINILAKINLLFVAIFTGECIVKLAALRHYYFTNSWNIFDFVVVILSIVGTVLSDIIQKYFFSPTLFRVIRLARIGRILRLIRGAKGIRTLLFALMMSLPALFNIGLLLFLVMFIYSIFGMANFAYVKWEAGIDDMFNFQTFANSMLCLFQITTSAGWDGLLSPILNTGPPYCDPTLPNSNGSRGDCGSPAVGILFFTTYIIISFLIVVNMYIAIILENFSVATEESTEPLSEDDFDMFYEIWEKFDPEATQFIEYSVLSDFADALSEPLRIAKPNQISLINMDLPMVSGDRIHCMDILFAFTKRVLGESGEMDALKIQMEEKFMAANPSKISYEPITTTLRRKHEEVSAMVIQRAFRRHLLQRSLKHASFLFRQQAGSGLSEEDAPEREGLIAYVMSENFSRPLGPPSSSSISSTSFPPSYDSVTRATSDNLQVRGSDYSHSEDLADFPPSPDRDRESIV
Data set [6] in a line: Oral bioavailability in rat at 20 umol/kg. The settings on record: in vivo. The class given is ADME, organism-based.
Data set [7] in a line: Oral bioavailability in dog at 20 umol/kg. The class given is ADME, organism-based, Canis lupus familiaris. The settings on record: in vivo.
Data set [8] can be described thus: Half life in intra arterial infusion dosed rat at 10 umol/kg. The class given is ADME, organism-based. The settings on record: in vivo.
A short description of data set [9]: Half life in intra arterial infusion dosed dog at 10 umol/kg. The settings on record: in vivo. The class given is ADME, organism-based, Canis lupus familiaris.
Data set [10] can be described thus: Clearance in rat at 20 umol/kg, po. The class given is ADME, organism-based. As to conditions: in vivo.
A short description of data set [11]: Clearance in dog at 20 umol/kg, po. The class given is ADME, organism-based, Canis lupus familiaris. The settings on record: in vivo.
The subject of data set [12] is Rattus norvegicus. Description: Volume of distribution in rat at 20 umol/kg, po. The class given is ADME, organism-based. The settings on record: in vivo.
For data set [13], the system named is Canis familiaris. Nature of the data set: Volume of distribution in dog at 20 umol/kg, po. The class given is ADME, organism-based, Canis lupus familiaris. As to conditions: in vivo.
Data set [14] is filed under the species Rattus norvegicus. Nature of the data set: Inhibition of rat calcium channel GH3 at 10 uM.

Sequence of hERG (KCNH2) (Q12809 whole entry): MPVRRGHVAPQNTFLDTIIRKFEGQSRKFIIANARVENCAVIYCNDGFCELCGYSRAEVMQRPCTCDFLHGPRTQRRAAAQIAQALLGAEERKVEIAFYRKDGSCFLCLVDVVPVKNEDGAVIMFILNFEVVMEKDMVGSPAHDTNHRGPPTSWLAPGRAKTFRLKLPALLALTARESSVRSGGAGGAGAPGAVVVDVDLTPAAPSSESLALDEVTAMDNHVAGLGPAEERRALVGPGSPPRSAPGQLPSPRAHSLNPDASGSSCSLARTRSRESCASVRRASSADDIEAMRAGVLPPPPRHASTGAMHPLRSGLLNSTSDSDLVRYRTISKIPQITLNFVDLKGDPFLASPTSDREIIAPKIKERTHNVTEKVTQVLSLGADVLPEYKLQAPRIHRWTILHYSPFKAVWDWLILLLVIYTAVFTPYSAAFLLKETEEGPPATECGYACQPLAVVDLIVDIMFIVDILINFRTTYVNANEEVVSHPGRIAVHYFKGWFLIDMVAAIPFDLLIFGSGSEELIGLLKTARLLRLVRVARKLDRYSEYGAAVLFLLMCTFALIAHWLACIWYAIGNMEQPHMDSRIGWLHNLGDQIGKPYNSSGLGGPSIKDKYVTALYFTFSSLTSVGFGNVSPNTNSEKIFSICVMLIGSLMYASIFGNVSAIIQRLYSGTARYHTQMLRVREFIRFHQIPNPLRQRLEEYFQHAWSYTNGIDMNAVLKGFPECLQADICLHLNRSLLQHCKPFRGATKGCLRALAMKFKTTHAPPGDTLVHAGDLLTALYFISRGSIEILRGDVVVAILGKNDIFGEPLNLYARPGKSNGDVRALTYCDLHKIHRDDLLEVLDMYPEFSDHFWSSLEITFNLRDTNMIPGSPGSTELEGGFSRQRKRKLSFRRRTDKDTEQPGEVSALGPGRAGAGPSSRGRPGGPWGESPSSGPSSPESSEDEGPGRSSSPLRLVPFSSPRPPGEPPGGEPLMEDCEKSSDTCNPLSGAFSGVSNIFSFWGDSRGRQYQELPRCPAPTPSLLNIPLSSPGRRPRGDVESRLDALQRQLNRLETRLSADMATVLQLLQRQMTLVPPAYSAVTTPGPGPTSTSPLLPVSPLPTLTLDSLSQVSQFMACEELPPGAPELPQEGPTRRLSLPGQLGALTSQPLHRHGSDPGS

`CCc1ccc(S(=O)(=O)N[C@@H]2c3ccc(NC(=O)c4cccc(OC)c4)cc3C[C@H]2O)cc1` (racemic) gave an inhibition in data set [1] of 24%.
In the case of `CCc1ccc(S(=O)(=O)N[C@@H]2c3cc(NC(=O)c4cccc(OC)c4)ccc3CCC[C@H]2O)cc1` (racemic), in data set [2], it took 200 nM to reach half-maximal inhibition (IC50). That is a sub-micromolar value.
In data set [1], `CCc1ccc(S(=O)(=O)N[C@@H]2c3cc(N)ccc3C[C@H]2O)cc1` (racemic) came in with an inhibition of 2%.
For `CCc1ccc(S(=O)(=O)N[C@@H]2c3cc(NC(=O)c4cccc(OC)c4)ccc3C[C@H]2O)cc1` [listing 1 of 2 here], the IC50 in data set [2] was found to be 33 nM. In data set [3], this compound gave a solubility of 1.3 µg/mL (≈ 2.79 µM). In addition, the figures for the inhibition at 10 µM in data set [4] and in data set [5] were 37% and 15%, respectively. The figures for the bioavailability in [6] and in [7] were 1% and 5%, respectively. Also, the figures for the half-life in data set [8] and in data set [9] were 24 min and 90 min, respectively. The apparent clearance (CL/F) worked out at 200 mL/min/kg in [10] and 12 mL/min/kg in [11]. For the same compound, the Vd in [12] is 4 L/kg; in data set [13] it was 1.4 L/kg.
`CCc1ccc(S(=O)(=O)N[C@@H]2c3ccccc3C[C@H]2O)cc1` (racemic) came in with an inhibition in data set [1] of 3%.
In turn, `CCc1ccc(S(=O)(=O)N[C@@H]2c3cccc(NC(=O)c4cccc(OC)c4)c3C[C@H]2O)cc1` (racemic) gave an inhibition in [1] of 17%.
In the case of `CCc1ccc(S(=O)(=O)N[C@@H]2c3cc(NC(=O)c4cccc(OC)c4)ccc3C[C@@H]2O)cc1` (racemic), half-maximal inhibition in [2] (IC50) was put at 300 nM.
In turn, `CCc1ccc(S(=O)(=O)NC2CCc3ccc(NC(=O)c4cccc(OC)c4)cc32)cc1` (racemic) gave an IC50 in data set [2] of 150 nM. The solubility in [3] (read-out: Solubility) is under 0.1 µg/mL.
In data set [2], `CCc1ccc(S(=O)(=O)N[C@@H]2c3cc(NC(=O)c4cccc(OC)c4)ccc3C[C@H]2O)cc1` (racemic) yielded an IC50 of 160 nM. In [3], this compound had a solubility of 2.9 µg/mL (≈ 6.22 µM).
Compound `CCc1ccc(S(=O)(=O)NCc2cccc(NC(=O)c3cccc(OC)c3)c2)cc1` had an IC50 in data set [2] of 240 nM. The solubility in data set [3] (read-out: Solubility) was found to be 0.8 µg/mL (≈ 1.88 µM).
With `CCc1ccc(S(=O)(=O)N[C@H]2c3cc(NC(=O)c4cccc(OC)c4)ccc3C[C@@H]2O)cc1`, the IC50 in data set [2] worked out at 760 nM.
`CCc1ccc(S(=O)(=O)N[C@@H]2c3cc(NC(=O)c4cccc(OC)c4)ccc3CC[C@H]2O)cc1` (racemic) yielded an IC50 in data set [2] of 440 nM.
As for `CCc1ccc(S(=O)(=O)N[C@@H]2c3cc(NC(=O)c4cccc(OC)c4)ccc3C[C@H]2O)cc1` [listing 2 of 2 here], in data set [14], the inhibition is 27%.
`CCc1ccc(S(=O)(=O)N[C@@H]2c3c(cccc3NC(=O)c3cccc(OC)c3)C[C@H]2O)cc1` (racemic) registered a half-maximal inhibitory concentration (IC50) in data set [2] of 880 nM.
